31 compounds from ChEMBL document CHEMBL1157137, “Design, synthesis and biological evaluation of piperazine analogues as CB1 cannabinoid receptor ligands” (Bioorg Med Chem, 2008) can be followed below.

The target in experiment [1] is Cannabinoid receptor 1 (Rattus norvegicus, UniProt P20272). The experiment is described as follows: Displacement of [3H]CP-55940 from CB1 receptor in Sprague-Dawley rat cerebella membrane. The method, boiled down: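 Male Sprague–Dawley rat (200–300 g) cerebellar membranes incubated with 3 nM [3H]CP55,940 and varied ligand concentrations in TME buffer with 0.5% fatty-acid-free BSA, 1 h at 30 °C. Filtered over PEI-soaked GF/B filters, washed five times with ice-cold buffer containing 0.1% BSA, then counted by liquid scintillation. IC50 from single determinations.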

A further experiment deals with Cannabinoid receptor 2 (Homo sapiens, UniProt P34972). As to the kind of experiment: Displacement of [3H]WIN-55212-2 from human CB2 receptor expressed in CHOK1 cells. The experiment is classed as cell-based, CHO-K1. The essentials:
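Membranes were from CHO K-1 cells transfected with human CB2. They were incubated with 3 nM [3H]WIN55,212-2 and varied ligand concentrations in TME/0.5% fatty-acid-free BSA, 1 h at 30 °C. Bound ligand was separated on 0.1% PEI-soaked GF/B filters, washed five times with ice-cold 0.1% BSA buffer, and counted by scintillation. IC50 from single determinations.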
Background: In a radioligand displacement assay an active substance lowers the binding of a labelled ligand.

Experiment [2] concerns the target Cannabinoid receptor 1 (Homo sapiens, UniProt P21554). As to the kind of experiment: Antagonist activity at human CB1 receptor expressed in CHOK1 cells by luciferase assay. The experiment is classed as functional, cell-based, CHO-K1.

Structures are written as SMILES. Where only a bound is given, the exact number is not on record here.

Chain of Cannabinoid receptor 1 (Rattus norvegicus, UniProt P20272) (P20272 whole entry): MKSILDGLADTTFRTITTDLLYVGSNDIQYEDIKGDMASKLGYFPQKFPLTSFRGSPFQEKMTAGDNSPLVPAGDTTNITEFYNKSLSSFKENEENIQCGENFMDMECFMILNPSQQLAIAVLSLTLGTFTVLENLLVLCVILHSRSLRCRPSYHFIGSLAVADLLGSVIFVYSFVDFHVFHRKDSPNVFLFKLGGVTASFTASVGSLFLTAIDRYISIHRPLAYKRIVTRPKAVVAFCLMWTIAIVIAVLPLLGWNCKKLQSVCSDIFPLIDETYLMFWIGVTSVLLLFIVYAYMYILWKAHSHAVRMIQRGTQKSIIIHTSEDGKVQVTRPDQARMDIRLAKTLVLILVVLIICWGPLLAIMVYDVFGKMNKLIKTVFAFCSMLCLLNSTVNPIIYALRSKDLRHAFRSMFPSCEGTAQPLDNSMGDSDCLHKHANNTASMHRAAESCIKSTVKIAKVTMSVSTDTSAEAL
Chain of Cannabinoid receptor 1 (Homo sapiens, UniProt P21554) (P21554 whole entry): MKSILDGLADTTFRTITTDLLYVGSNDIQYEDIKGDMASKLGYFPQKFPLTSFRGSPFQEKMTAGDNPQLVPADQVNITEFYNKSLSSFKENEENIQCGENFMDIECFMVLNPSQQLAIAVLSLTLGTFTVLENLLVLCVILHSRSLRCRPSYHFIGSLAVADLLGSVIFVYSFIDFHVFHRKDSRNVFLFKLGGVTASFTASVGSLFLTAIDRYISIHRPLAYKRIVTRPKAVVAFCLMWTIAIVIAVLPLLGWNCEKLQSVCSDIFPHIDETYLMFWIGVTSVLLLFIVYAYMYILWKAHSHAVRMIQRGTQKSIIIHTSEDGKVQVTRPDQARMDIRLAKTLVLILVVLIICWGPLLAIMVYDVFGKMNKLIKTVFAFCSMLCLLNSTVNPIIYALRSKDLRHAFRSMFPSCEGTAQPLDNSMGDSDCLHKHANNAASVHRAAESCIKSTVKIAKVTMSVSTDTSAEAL
Chain of Cannabinoid receptor 2 (P34972 whole entry): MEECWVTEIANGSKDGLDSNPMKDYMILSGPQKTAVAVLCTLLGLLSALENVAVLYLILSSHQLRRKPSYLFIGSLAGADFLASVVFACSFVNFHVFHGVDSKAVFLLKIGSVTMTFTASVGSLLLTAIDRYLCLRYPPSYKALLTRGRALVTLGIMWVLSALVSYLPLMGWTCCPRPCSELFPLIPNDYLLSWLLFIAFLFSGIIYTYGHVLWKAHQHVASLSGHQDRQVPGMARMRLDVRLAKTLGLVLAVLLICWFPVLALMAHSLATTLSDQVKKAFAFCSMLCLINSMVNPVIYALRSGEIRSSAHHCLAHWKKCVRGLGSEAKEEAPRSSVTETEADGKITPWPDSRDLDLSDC

The term IC50 denotes the concentration at which inhibition is half-maximal. A low value points to greater potency. On to `O=C(NC1CCCCCC1)N1CCN(C(c2ccc(Cl)cc2)c2cccc(Cl)c2Cl)CC1` (stereo not drawn), for which the IC50 is 158 nM at Cannabinoid receptor 1 [1], more than 10000 nM at Cannabinoid receptor 2 and 424 nM on Cannabinoid receptor 1 [2].

As to `Cc1ccccc1C(c1ccc(Cl)cc1)N1CCN(C(=O)NC2CCCCC2)CC1` (stereo not drawn), the IC50 on Cannabinoid receptor 1 [1] was 248 nM; on Cannabinoid receptor 2, more than 10000 nM; against Cannabinoid receptor 1 [2], 195 nM.

`O=C(NC1CCCCC1)N1CCN(C(c2ccc(Cl)cc2)c2ccc(Cl)cc2)CC1`: the IC50 at Cannabinoid receptor 1 [1] came out at 914 nM.

`O=C(C1CCC1)N1CCN(C(c2ccc(Cl)cc2)c2ccc(Cl)cc2)CC1` displayed an IC50 on Cannabinoid receptor 1 [1] of 1070 nM.

For the compound `CC(C)(C)NC(=O)N1CCN(C(c2ccc(Cl)cc2)c2cccc(Cl)c2Cl)CC1` (stereo not drawn), the IC50 was 783 nM on Cannabinoid receptor 1 [1], more than 10000 nM at Cannabinoid receptor 2 and 316 nM on Cannabinoid receptor 1 [2].

With `Cc1ccccc1C(c1ccc(Cl)cc1)N1CCN(C(=O)NCC2CCCCC2)CC1` (stereo not drawn), the figures for the IC50 on Cannabinoid receptor 1 [1], on Cannabinoid receptor 2 and against Cannabinoid receptor 1 [2] were 291 nM, more than 10000 nM and 340 nM, respectively.

The compound `O=C(NC1CCCCC1)C(=O)N1CCN(C(c2ccc(Cl)cc2)c2ccccc2Cl)CC1` (stereo not drawn) registered an IC50 on Cannabinoid receptor 1 [1] of 226 nM.

`CC(C)(C)NC(=O)N1CCN(C(c2ccc(Cl)cc2)c2ccccc2C(F)(F)F)CC1` (stereo not drawn) gave an IC50 at Cannabinoid receptor 1 [1] of 2050 nM. Compared with the last compound, the IC50 is about 9.1-fold higher.

As to `CC(C)(C)NC(=O)N1CCN(C(c2ccc(Br)cc2)c2ccccc2Cl)CC1` (stereo not drawn), the IC50 at Cannabinoid receptor 1 [1] stood at 237 nM; on Cannabinoid receptor 2, 4950 nM; against Cannabinoid receptor 1 [2], 286 nM.

The compound `CCCCCC(=O)N1CCN(C(c2ccc(Cl)cc2)c2ccc(Cl)cc2Cl)CC1` (stereo not drawn) came in with an IC50 at Cannabinoid receptor 1 [1] of 257 nM.

On to `O=C(NC1CCCCCC1)N1CCN(C(c2ccc(Cl)cc2)c2ccc(Cl)cc2Cl)CC1` (stereo not drawn), for which the values for the IC50 on Cannabinoid receptor 1 [1], at Cannabinoid receptor 2 and at Cannabinoid receptor 1 [2] were 89.2 nM, more than 10000 nM and 729 nM, respectively.

Consider `Cc1ccccc1C(c1ccc(Cl)cc1)N1CCN(C(=O)NC2CCCCCC2)CC1` (stereo not drawn), for which the IC50 on Cannabinoid receptor 1 [1] is 151 nM; on Cannabinoid receptor 2, more than 10000 nM; against Cannabinoid receptor 1 [2], 163 nM.

`O=C(NC1CCCCCC1)C(=O)N1CCN(C(c2ccc(Cl)cc2)c2ccccc2Cl)CC1` (stereo not drawn): at Cannabinoid receptor 1 [1], the 50% inhibitory concentration (IC50) amounted to 229 nM. In other words, the sub-micromolar range.

In the case of `O=C(NC1CCCCC1)N1CCN(C(c2ccc(Cl)cc2)c2ccccc2Cl)CC1` (stereo not drawn), the values for the IC50 at Cannabinoid receptor 1 [1], on Cannabinoid receptor 2 and against Cannabinoid receptor 1 [2] were 72.8 nM, more than 10000 nM and 128 nM, respectively.

In the case of `Cc1ccccc1C(c1ccc(Cl)cc1)N1CCN(C(=O)NC(C)(C)C)CC1` (stereo not drawn), the results for the IC50 on Cannabinoid receptor 1 [1], at Cannabinoid receptor 2 and on Cannabinoid receptor 1 [2] were 680 nM, more than 10000 nM and 334 nM, respectively.

In the case of `O=C(NC1CCCCC1)N1CCN(C(c2ccc(Cl)cc2)c2ccccc2C(F)(F)F)CC1` (stereo not drawn), the IC50 on Cannabinoid receptor 1 [1] was 163 nM; on Cannabinoid receptor 2, more than 10000 nM; against Cannabinoid receptor 1 [2] it was 186 nM.

With `O=C(NCC1CCCCC1)N1CCN(C(c2ccc(Br)cc2)c2ccccc2Cl)CC1` (stereo not drawn), the IC50 was 127 nM at Cannabinoid receptor 1 [1], more than 10000 nM at Cannabinoid receptor 2 and 146 nM against Cannabinoid receptor 1 [2].

On Cannabinoid receptor 1 [1], `O=C(NCC1CCCCC1)N1CCN(C(c2ccc(Cl)cc2)c2cccc(Cl)c2Cl)CC1` (stereo not drawn) yielded an IC50 of 2000 nM.

Regarding `O=C(NC1CCCCC1)N1CCN(C(c2ccc(Cl)cc2)c2cccc(Cl)c2Cl)CC1` (stereo not drawn), the IC50 at Cannabinoid receptor 1 [1] is 186 nM; on Cannabinoid receptor 2, more than 10000 nM; at Cannabinoid receptor 1 [2], 441 nM.

Turning to `CCCCCC(=O)N1CCN(C(c2ccc(Cl)cc2)c2ccc(Cl)cc2)CC1`, at Cannabinoid receptor 1 [1], the IC50 came to 1150 nM. That is a single-digit micromolar value.

In the case of `O=C(NCC1CCCCC1)N1CCN(C(c2ccc(Cl)cc2)c2ccccc2Cl)CC1` (stereo not drawn), the IC50 on Cannabinoid receptor 1 [1] was 189 nM; at Cannabinoid receptor 2, more than 10000 nM; against Cannabinoid receptor 1 [2] it was 273 nM.

For `CC(C)(C)NC(=O)N1CCN(C(c2ccc(Cl)cc2)c2ccc(Cl)cc2Cl)CC1` (stereo not drawn), the IC50 at Cannabinoid receptor 1 [1] worked out at 2000 nM.

In the case of `O=C(NC1CCCCCC1)N1CCN(C(c2ccc(Cl)cc2)c2ccccc2Cl)CC1` (stereo not drawn), the IC50 is 66.5 nM on Cannabinoid receptor 1 [1], more than 10000 nM on Cannabinoid receptor 2 and 226 nM on Cannabinoid receptor 1 [2].

As to `O=C(NCC1CCCCC1)N1CCN(C(c2ccc(Cl)cc2)c2ccc(Cl)cc2Cl)CC1` (stereo not drawn), the values for the IC50 on Cannabinoid receptor 1 [1], on Cannabinoid receptor 2 and against Cannabinoid receptor 1 [2] were 262 nM, more than 10000 nM and 1040 nM, respectively.

As for `O=C(NC1CCCCCC1)N1CCN(C(c2ccc(Br)cc2)c2ccccc2Cl)CC1` (stereo not drawn), the IC50 at Cannabinoid receptor 1 [1] was 82.3 nM; at Cannabinoid receptor 2, more than 10000 nM; on Cannabinoid receptor 1 [2], 49.4 nM.

For `O=C(NC1CCCCC1)N1CCN(C(c2ccc(Cl)cc2)c2ccc(Cl)cc2Cl)CC1` (stereo not drawn), the IC50 was 104 nM on Cannabinoid receptor 1 [1], more than 10000 nM at Cannabinoid receptor 2 and 367 nM on Cannabinoid receptor 1 [2].

On to `O=C(NC1CCCCCC1)N1CCN(C(c2ccc(Cl)cc2)c2ccccc2C(F)(F)F)CC1` (stereo not drawn), for which the IC50 was 141 nM on Cannabinoid receptor 1 [1], more than 10000 nM at Cannabinoid receptor 2 and 204 nM at Cannabinoid receptor 1 [2].

The compound `O=C(C1CCCCC1)N1CCN(C(c2ccc(Cl)cc2)c2ccc(Cl)cc2)CC1` returned an IC50 at Cannabinoid receptor 1 [1] of 1390 nM.

As to `O=C(NC1CCCCC1)N1CCN(C(c2ccc(Br)cc2)c2ccccc2Cl)CC1` (stereo not drawn), the IC50 is 103 nM at Cannabinoid receptor 1 [1], more than 10000 nM at Cannabinoid receptor 2 and 62.8 nM against Cannabinoid receptor 1 [2].

`CC(C)(C)NC(=O)N1CCN(C(c2ccc(Cl)cc2)c2ccccc2Cl)CC1` (stereo not drawn): the IC50 at Cannabinoid receptor 1 [1] stood at 122 nM; on Cannabinoid receptor 2 it was 4820 nM; at Cannabinoid receptor 1 [2], 443 nM.

As for `O=C(NCC1CCCCC1)N1CCN(C(c2ccc(Cl)cc2)c2ccccc2C(F)(F)F)CC1` (stereo not drawn), the IC50 was 526 nM at Cannabinoid receptor 1 [1], more than 10000 nM at Cannabinoid receptor 2 and 798 nM at Cannabinoid receptor 1 [2].
